Entries after “also recorded” stand apart in the source; their conditions may differ. Marks after values point to notes of the source that are not given here.
Legend:
Caco-2 cell monolayers = assay: Caco-2 permeability; conditions: in vitro ADME, data not shown
In short: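 Caco-2 monolayers (passage 94–105) were grown on permeable filters and used on day 21 after seeding. Filters were washed with pre-warmed HBSS. Drug solution (1 μM, prewarmed to 37 °C) was applied as donor to the apical or basolateral side. Both chambers were at pH 7.4.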

[1] = Ames test; cited from earlier work
HeLa cells = conditions: 10 μM compound; % of cell growth; data provided from previous studies ref 10, 11; cited from earlier work
[2] = Thermodynamic solubility assay; format: physicochemical; conditions: in vitro ADME, data not shown
In short: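 Solid test compound (0.2–0.5 mg) was saturated in PBS and shaken at 900 rpm, room temperature, for 48 h. It was centrifuged 30 min at 10 000×g, 23 °C. The supernatant was diluted 10–1000× in acetonitrile/H₂O (50/50) in two steps and quantified by LC-MS/MS.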

Pharmacokinetics in mice = format: in vivo; conditions: mouse, PO 10 mg kg^–1 in lipid emulsion
In short: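 Female C3H mice (9-week C3H/HeOuJ or 22-week C3H/HeJ, by compound) got 10 mg kg⁻¹ as a 100 μL gavage, three per dose and route. The vehicle was 55% capmul, 15% akomed, 15% ethanol and 15% cremophor, emulsified with lukewarm water. Tail-vein blood (20 μL) was taken at 0.5, 1, 2, 4, 8 and 24 h and mixed with acetonitrile. It was methanol-extracted and quantified against spiked blank mouse blood standards.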

C. trachomatis serovar D = assay: C. trachomatis in vivo infection model; set-up: species or system mouse
In short: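 Female C3H/HeJ mice, 8 weeks old, got 2.4 mg medroxyprogesterone acetate s.c. 10 and 3 days pre-infection. Vaginal mucus was swabbed away before intravaginal inoculation (5000 […], 10 μL SPG), with 30 min inverted under anaesthesia. Gavage of 100 μL of 2.33 mg mL⁻¹ in capmul/akomed/cremophor/EtOH water emulsion (n=9), vehicle alone (n=9), or 2 mg mL⁻¹ doxycycline (n=6) began at 10 h, then every 12 h for 7 days.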

[3] = test system: C. trachomatis serovar L2; assay: Reinfect assay; format: cell-based, Chlamydia trachomatis
In short: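 HeLa 229 cells were infected with serovar L2 EBs in HBSS at MOI 0.3–0.5. Test compound (2.5 or 1 μM in RPMI) was added at 1 h, then incubated 44–48 h. Cells were lysed with cold water, and EBs in SPG were 10-fold serially diluted onto fresh HeLa cells. After 44–46 h, cells were methanol-fixed and stained (anti-Chlamydia/FITC, DAPI). IFUs were counted by automated microscopy and given as % of DMSO control. Three independent experiments, duplicates.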

| Compound | Mutagenic potential [1] | HeLa viability 10 μM (%) (HeLa cells) | Oral uptake / oral data (in words) (Pharmacokinetics in mice) | other results |
| --- | --- | --- | --- | --- |
| Nc1c(Cc2cccc3ccccc23)c(C2CC2)c2n(c1=O)C(C(=O)Nc1ccccc1)CS2 (stereo not drawn) [Compound 2] | no mutagenic potential | 101 ± 3 ^a % | – | Permeability (in words) (Caco-2 cell monolayers): moderate permeability; Solubility (in words) [2]: poor solubility |
| Nc1c(Cc2cccc3ccccc23)c(C2CC2)c2n(c1=O)C(n1cc(-c3ccccc3)nn1)CS2 (stereo not drawn) [Compound 3] | no mutagenic potential | 105 ± 4 ^a % | too low to be able to be quantified | – |
| COc1c(Cc2cccc(C)c2C)cc(=O)n2c1SCC2C(=O)Nc1cc(C)cc(F)c1 (stereo not drawn) [Compound 18, 7-(2,3-Dimethylbenzyl)-N-(3-fluoro-5-methylphenyl)-8-methoxy-5-oxo-2,3-dihydrothiazolo[3,2-a]pyridine-3-carboxamide] | – | – | too low to allow for proper determination of pharmacokinetic parameters; also recorded: too low to be able to be quantified | – |
| O=C(Nc1ccccc1)C1CSc2c(C3CC3)c(Cc3cccc4ccccc34)cc(=O)n21 (stereo not drawn) [Compound 24, 8-cyclopropyl-7-(naphthalen-1-ylmethyl)-5-oxo-N-phenyl-3,5-dihydro-2H-thiazolo[3,2-a]pyridine-3-carboxamide] | – | 100 ± 4 ^a % | – | – |
| CS(=O)(=O)Nc1c(Cc2cccc3ccccc23)cc(=O)n2c1SCC2C(=O)Nc1ccccc1 (stereo not drawn) [Compound 30, 8-(Methylsulfonamido)-7-(naphthalen-1-ylmethyl)-5-oxo-N-phenyl-2,3-dihydrothiazolo[3,2-a]pyridine-3-carboxamide] | – | – | – | Effect on vaginal C. trachomatis infection (IFUs per vaginal swab) (C. trachomatis serovar D; C3H/HeJ mice, 10 mg kg^–1 oral gavage twice a day for 7 days): the course of infection was not improved; also recorded: did not affect vaginal C. trachomatis infection; Tolerability (vital signs) (C. trachomatis serovar D; mice, 10 mg kg^–1 oral gavage twice a day): no negative vital signs; Concentrations inhibiting C. trachomatis infectivity (in words) [3]: low micromolar concentrations |

From PMC7069368 (MedChemComm, 2019)
